Rev-erbA mod: modulators of Rev-erb alpha DNA binding, primary screen, biochemical, FITC-DNA, fluorescence polarization, uHTS; actives 0.79% (n = 370,000); Rev-erbα–FITC-DNA binding, 90 min; Nuclear receptor subfamily 1 group D member 1 (Homo sapiens), P20393; activity, % at 10 µM;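 active means activity above about 14%, limit read from the data; passing the limit was not always enough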
Target sequence (P20393 whole entry, looked up): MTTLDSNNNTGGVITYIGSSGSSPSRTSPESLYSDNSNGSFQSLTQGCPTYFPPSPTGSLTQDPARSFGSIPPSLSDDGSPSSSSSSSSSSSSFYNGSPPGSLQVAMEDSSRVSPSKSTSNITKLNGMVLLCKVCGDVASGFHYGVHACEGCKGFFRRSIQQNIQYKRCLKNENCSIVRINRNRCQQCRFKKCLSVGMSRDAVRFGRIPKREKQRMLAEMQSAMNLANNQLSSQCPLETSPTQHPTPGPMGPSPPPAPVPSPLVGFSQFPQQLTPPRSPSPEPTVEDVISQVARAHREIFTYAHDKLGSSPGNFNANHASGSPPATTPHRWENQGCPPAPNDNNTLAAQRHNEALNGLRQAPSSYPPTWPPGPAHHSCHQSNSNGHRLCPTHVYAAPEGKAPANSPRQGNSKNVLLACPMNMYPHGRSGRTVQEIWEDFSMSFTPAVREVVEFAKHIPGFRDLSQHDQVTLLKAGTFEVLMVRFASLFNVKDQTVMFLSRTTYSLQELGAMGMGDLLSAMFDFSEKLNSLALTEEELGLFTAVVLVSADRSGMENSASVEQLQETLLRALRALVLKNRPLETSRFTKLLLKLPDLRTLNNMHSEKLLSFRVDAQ
NR2E3 ag-1: NR2E3 agonists in two-hybrid cells, primary screen, cell-based, luminescence, CHO-S, Gal4-NCOR/VP16-NR2E3 | actives 0.35% (n = 360,000) | AID 602229, 2012 | luciferase | Photoreceptor-specific nuclear receptor (Homo sapiens), Q9Y5X4 | inhibition of corepressor binding, % at 3.98 µM;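 active means inhibition above the mean of all tested compounds plus 3 SD, cut at about 70% in these data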;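 further: higher means lower luciferase signal from less NR2E3 corepressor binding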
NR2E3 ag-2: inhibitors of NR2E3-RetCOR corepressor binding, primary screen, NR2E3 agonist project, biochemical, TR-FRET, GST-NR2E3, biotin-RetCOR; Photoreceptor-specific nuclear receptor (Homo sapiens), Q9Y5X4; actives 0.12% (n = 320,000); 1536-well; AID 2300, 2010; inhibition of corepressor binding, % at 4.78 µM;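 active means percent inhibition above the cutoff of mean plus 3 SD of all tested compounds, set per screening campaign, cut at about 20% in these data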
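System: GST-tagged NR2E3 plus biotinylated RetCOR corepressor; Amount: 1.35 nM GST-tagged NR2E3 final; Dosing: single nominal compound dose of 4.8 µM; Schedule: 5 h incubation at 4 °C; Technique: TR-FRET with europium anti-GST and streptavidin-D2, 340 nm excitation; Controls: biotin wells as high control, 0.6% DMSO wells as low control.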
PG9 Ab binder: binders of HIV-1 gp120 antibody PG9, primary screen, biochemical, TR-FRET; HIV-1 gp120 / PG9 antibody interaction; TR-FRET gp120-PG9 antibody binding; inhibition, % at 6.7 µM; actives 0.43% (n = 360,000); AID 624416, 2012; in the data active means inhibition above about 8.5%
Rev-erbA confirm: modulators of Rev-erb alpha DNA binding, confirmation, biochemical, FITC-DNA, fluorescence polarization, single point; AID 1259319, 2017; 90 min; actives 61% (n = 3,000); shares compounds with Rev-erbA mod; activation, % at 25 µM;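 active means activation at or above a set limit, or at least 3 SD above the negative control mean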
RORg counter: modulation of RORgamma DNA binding, dose response, counter-screen for Rev-erb alpha modulator project, biochemical, fluorescence polarization, FITC-DNA; shares compounds with Rev-erbA mod; purified RORgamma protein-FITC-DNA binding; IC50, µM; actives 8% (n = 910);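 active means Compounds whose fitted half-maximal concentration for disrupting protein-DNA binding is below 10 micromolar; the record names Rev-erb in its text, so the target is in doubt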
Each line names hits and unclear results; the compound was inactive in the other large screens (follow-up assays come after a bar, where shown). The list is not random: actives were taken first. Their share in the collection is about 1.5%.

NC(=O)CSc1nnc(Cn2cnc3ccccc32)o1	none
Cc1ccccc1Cn1cc(CN2[C@@H](CC(C)C)COc3cccc(F)c3S2(=O)=O)nn1	none (no result: NR2E3 ag-1, NR2E3 ag-2, PG9 Ab binder)
Cc1ccc2c(c1)S(=O)(=O)c1ccc3ccccc3c1N2	Rev-erbA mod 32 (no result: NR2E3 ag-2) | Rev-erbA confirm 15
CC1CCN(c2ccc3nnc(CCC(=O)Nc4ccc(F)c(F)c4)n3n2)CC1	Rev-erbA mod 28.3 | Rev-erbA confirm inactive
Cc1ccc(Cn2nc(C)c(NC(=O)CSc3nc4c(c(C(F)(F)F)n3)CCc3ccccc3-4)c2C)cc1	Rev-erbA mod 45 | Rev-erbA confirm 29
COc1cccc(N2CCN(c3ccc4nnc(CCC(=O)Nc5ccc(F)cc5)n4n3)CC2)c1	none
Cc1ccc(-c2c(C#N)c(N)nc3c2CCCCC3)cc1	Rev-erbA mod 31 | Rev-erbA confirm 20
CCC(C)OC(=O)c1cc(C)nc2c(Br)cc(Br)cc12 (stereo not given)	Rev-erbA mod 46 | Rev-erbA confirm 46 | RORg counter inactive
Cc1cc2cc3c(cc2nc1SCc1ccccn1)OCCO3	Rev-erbA mod 44 | Rev-erbA confirm 17
CCC(=O)OCC(=O)[C@@]1(OC(=O)CC)[C@@H](C)CC2C3CCC4=CC(=O)C=C[C@]4(C)[C@@]3(F)[C@@H](O)C[C@@]21C (stereo not given in full)	none (no result: NR2E3 ag-1, NR2E3 ag-2, PG9 Ab binder)
Cc1ccc(-c2nnn3c2nc(NC(C)C)c2ccccc23)cc1	Rev-erbA mod 48 | Rev-erbA confirm 24
O=c1oc2ccccc2cc1-c1nc(-c2ccccc2)no1	none (no result: Rev-erbA mod, PG9 Ab binder)
COc1ccc(-c2ccc(C#N)c(SCC(=O)Nc3sc4c(c3C#N)CCC4)n2)cc1OC	Rev-erbA mod 40 | Rev-erbA confirm 24
CCC(=O)N1CCc2cc(Br)c(S(=O)(=O)N3CCC(C(=O)NC(C)(C)C)CC3)cc21	none (no result: NR2E3 ag-1, NR2E3 ag-2, PG9 Ab binder)
CCOC(=O)c1c(NC(=O)c2nc3n(n2)C(C(F)F)CC(C)N3)sc2c1CCCC2 (stereo not given)	Rev-erbA mod 22 | Rev-erbA confirm inactive
COc1ccc(CC(=O)Nc2ccc(-c3cn4ccc(C)cc4n3)cc2)cc1	Rev-erbA mod 16 | Rev-erbA confirm inactive
CCSc1nnc(-c2ccc(Cl)cc2)c2ccccc12	Rev-erbA mod 239 | Rev-erbA confirm 289 | RORg counter inactive
CCCN1C(=O)/C(=C\C=C2\N(CC)c3ccccc3C2(C)C)SC1=S	Rev-erbA mod 62 (no result: NR2E3 ag-2) | Rev-erbA confirm inactive
CCN(CC)c1ccc(/C=c2/sc3nnc(-c4ccccc4C)n3c2=O)cc1	none
CNC(=O)COc1ccccc1C(=O)Nc1ccc2c(c1)oc1ccccc12	Rev-erbA mod 58 | Rev-erbA confirm 79 | RORg counter inactive
N#Cc1ccc(Cn2ccc3ccc(-c4ccc5ccn(C(=O)C6CCC6)c5c4)cc32)cc1	none (no result: NR2E3 ag-1, NR2E3 ag-2, PG9 Ab binder)
COc1ccc(-c2cc(-c3cccs3)c(C#N)c(SCC(=O)NCc3ccccc3OC)n2)cc1	Rev-erbA mod 46 | Rev-erbA confirm 26
C[C@@H]1[C@@H](c2ccccc2)c2cc3ccccc3nc2-c2nc3ccccc3cc2[C@@H]1C(=O)N1CCCC1	none (no result: NR2E3 ag-1, NR2E3 ag-2, PG9 Ab binder)
CCOC(=O)C1=C(C)NC(=O)NC1c1ccc2c(c1)OCO2 (stereo not given)	none
O=C1c2ccccc2-c2ccc(P(=O)(O)O)cc21	none (no result: NR2E3 ag-1, NR2E3 ag-2, PG9 Ab binder)
NS(=O)(=O)c1ccc(CCNc2ccn3nc(-c4cccc(C(F)(F)F)c4)cc3n2)cc1	Rev-erbA mod 27.6 (no result: NR2E3 ag-2) | Rev-erbA confirm inactive
O=C(c1ccc2c(=O)n(Cc3ccccc3Cl)c(=S)[nH]c2c1)N1CCOCC1	Rev-erbA mod 32 | Rev-erbA confirm 27
CNc1nc2c(-c3ccc(Cl)cc3)nnn2c2ccccc12	Rev-erbA mod 18 | Rev-erbA confirm inactive
Cc1ccc(/C(O)=C2/C(=O)C(=O)N(c3ccccn3)C2c2ccc(F)cc2)cc1 (stereo not given)	none
Cc1ccc(-n2ncc(C#N)c2N)cc1	none
CCOC(=O)c1cc(NC(=O)c2ccccc2)c(=O)oc1-c1ccccc1	none
CCNC(=O)CCc1nc(-c2ccc(C(C)C)cc2)no1	none (no result: NR2E3 ag-1, NR2E3 ag-2, PG9 Ab binder)
O=C(Nc1ccccn1)c1sc2cccc(F)c2c1Cl	Rev-erbA mod 25 | Rev-erbA confirm inactive
CC(=O)N[C@@H](C=O)[C@@H](O)[C@@H](O)[C@H](O)CO	none (no result: NR2E3 ag-1, NR2E3 ag-2, PG9 Ab binder)
CCn1nc(NC(=O)CC(C)C)c2cc3cccc(C)c3nc21	Rev-erbA mod 23.7 | Rev-erbA confirm inactive
COc1ccc(CNCC#Cc2ccccc2)c(OC)c1	none (no result: NR2E3 ag-1, NR2E3 ag-2, PG9 Ab binder)
CCOC(=O)N1CCN(c2c(-c3ccccc3)c3cc(Cl)ccc3[nH]c2=O)CC1	Rev-erbA mod 33 | Rev-erbA confirm inactive
O=C1NC(=S)NC1=Cc1ccc(Cl)cc1Cl	none (no result: NR2E3 ag-2)
COc1ccc(C)c2sc(=NC(=O)C(C)C)n(C)c12	Rev-erbA mod 158.4 | Rev-erbA confirm 10.7
Cc1ccc(OCCC(=O)OCC(=O)NC(=O)NCc2ccccc2)cc1	Rev-erbA mod 17 | Rev-erbA confirm inactive
COc1cccc(NC(C(=O)Nc2cccc(C(C)=O)c2)c2ccccc2)c1 (stereo not given)	none
CC(C)(C)c1ccc(S(=O)(=O)N2CCCC(C(=O)NCc3ccco3)C2)cc1 (stereo not given)	none (no result: NR2E3 ag-1, NR2E3 ag-2, PG9 Ab binder)
O=C(CCl)N1c2ccccc2Oc2ccc3ccccc3c21	Rev-erbA mod 15 (no result: NR2E3 ag-2) | Rev-erbA confirm inactive
CCN(CC)c1ccc(/C=c2\sc3nnc(-c4ccccc4Cl)n3c2=O)cc1	Rev-erbA mod 18.9 | Rev-erbA confirm inactive
O=C(Cn1c(=O)n(CC2CCCO2)c(=O)c2ccccc21)c1ccc(Cl)c(Cl)c1 (stereo not given)	Rev-erbA mod 27 | Rev-erbA confirm 24
CSc1nc(N)c(C#N)c(-c2ccc(Cl)cc2)c1C#N	Rev-erbA mod 60 | Rev-erbA confirm 45 | RORg counter inactive
COc1ccc(C=NNC(=O)c2cc(-c3ccc(C)c(C)c3)n[nH]2)cc1OCc1ccccc1	none (no result: NR2E3 ag-1, NR2E3 ag-2, PG9 Ab binder)
CSc1cc(-c2ccccc2)n(Cc2c(Cl)cccc2Cl)c(=O)c1C#N	none
C=CCN1C(=O)/C(=C2/Sc3ccc(OC)cc3N2C)SC1=NCc1ccccc1	Rev-erbA mod 55 | Rev-erbA confirm 47 | RORg counter inactive

Bioassay records deposited in PubChem BioAssay by several laboratories.
